# Screening results as filed in PubChem.
# Compounds with a hit are over-represented: about 1.6% of the library has one in this group of screens.
# TPT1 inhibitor: C. albicans TPT1 enzyme inhibition | recombinant caTPT1, FP RNA substrate dephosphorylation | AID 1962 | 300,000 tested, 0.81% active | inhibition, % at 5 µM;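 active = inhibition above the mean of all tested compounds plus 3 SD, set per screening campaign, cut at about 24% in these data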;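 note: plate controls were DMSO alone for no effect and ferristatin control at 100 nM for full effect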
# Rpn11 inh: Rpn11 (human) deubiquitinase inhibition. O00487. human 26S proteasome, Ub4-pepOG fluorescence polarization; 20S core pre-blocked with epoxomicin. calls only at 20 µM. 360,000 tested, 0.59% active. AID 588493;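 active = inhibition at 20 µM, scaled to each plate's controls, above about 33%, limit read from the data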
# Target sequence (O00487 whole entry, looked up): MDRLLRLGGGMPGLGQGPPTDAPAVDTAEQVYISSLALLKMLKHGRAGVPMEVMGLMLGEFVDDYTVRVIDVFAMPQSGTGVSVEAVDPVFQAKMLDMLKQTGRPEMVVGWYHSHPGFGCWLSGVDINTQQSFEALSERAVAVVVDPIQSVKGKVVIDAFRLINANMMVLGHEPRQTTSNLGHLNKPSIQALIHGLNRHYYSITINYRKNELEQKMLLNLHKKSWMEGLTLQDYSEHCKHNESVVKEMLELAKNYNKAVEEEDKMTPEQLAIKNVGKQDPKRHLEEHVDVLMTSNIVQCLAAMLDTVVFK
# CSN deneddyl inh: blocks human CSN-mediated cullin deneddylation. Q92905. Purified CSN, SCF-Nedd8-OG deneddylation, fluorescence polarization. inhibition, % at 12.5 µM. 360,000 tested, 0.38% active;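 active = pattern-corrected inhibition above about 35%, with an unprinted fluorescence ratio check between 0.5 and 1.5, limit read from the data, passing the limit was not always enough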;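 note: 0% = enzyme with substrate and 100% = substrate without enzyme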
#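 Assay system: purified human Csn5 enzyme expressed in HEK293T cells; Input: 0.24 nM Csn5 enzyme, final concentration; Reagent: 10 nM SCFSkp2-Nedd8OG; Compound dosing: 12.5 µM single point; Times: reaction 90 min, room temperature; Technique: fluorescence polarization readout.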
# HNF4A DNA FP: change in binding of human HNF4 alpha to DNA | HNF4a-FITC DNA binding, fluorescence polarization, 1 h | P41235 | activity change, % at 10 µM | 360,000 tested, 0.3% active; in the data active = activity change above about 30%, passing the limit was not always enough
# PKA-R1A activ: activators of PKA-R1A complex; P00514+P68181; PKA-R1A dissociation, Cy5-IP20 fluorescence polarization; scaled: DMSO 0%, 113 µM cGMP 100%; activation, % at 11.4 µM; 340,000 tested, 0.083% active;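 active = percent activation above the mean of all tested compounds plus 3 SD, cut at about 19% in these data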;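 note: higher means more PKAc released from R1A so a rise in polarization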
# PKA-R2B act: activators of human PKA-R2B complex. PKA-R2B holoenzyme dissociation, Cy5-IP20 fluorescence polarization; R2B truncated from residue 108, S112A mutant; 0% DMSO only, 100% 113 µM cGMP. activation, % at 11.4 µM. 340,000 tested, 0.079% active. AID 504700;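 active = activation above a cutoff set at the mean over all compounds plus 3 SD, cut at about 18% in these data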;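 note: higher means more holoenzyme dissociation and a rise in polarization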
# caTPT1 confirm: TPT1 (C. albicans) inhibition, confirmation; shares compounds with TPT1 inhibitor; recombinant caTPT1, fluorescence polarization, RNase T1 coupled; inhibition, % at 5 µM; 2,400 tested, 74% active;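 active = inhibition above the primary screen limit, the mean inhibition of all tested compounds plus 3 SD, cut at about 25% in these data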
# RNase T1 inh: blocks Aspergillus oryzae RNase T1, a TPT1 counter-screen | inhibition, % at 5 µM | shares compounds with TPT1 inhibitor | RNase T1 cleavage, fluorescence polarization, 1536-well | 2,400 tested, 83% active;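 active = inhibition above the solvent-only control well mean plus 3 SD, limit set per screening run, cut at about 23% in these data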;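 note: plate controls were DMSO wells with enzyme for no effect and wells without RNase T1 for full effect; inhibitors block cleavage so intact labeled substrate keeps polarization high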
# Target sequence (P00651 whole entry, looked up): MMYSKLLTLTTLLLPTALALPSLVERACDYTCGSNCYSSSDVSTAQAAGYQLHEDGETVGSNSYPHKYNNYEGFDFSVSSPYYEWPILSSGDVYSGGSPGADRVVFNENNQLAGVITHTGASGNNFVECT
# An asterisk follows results filed as active; i = inactive; nt = not tested or not shown; + = active, no number.
SMILES,TPT1 inhibitor,Rpn11 inh,CSN deneddyl inh,HNF4A DNA FP,PKA-R1A activ,PKA-R2B act,caTPT1 confirm,RNase T1 inh
CCCn1c2c(c(O)c(C(=O)NC)c1=O)CCCC2,37.8*,i,11.4,18.7,5.3,-7.6,9.2,16.0
CCC1CCCCN1C(=O)COC(=O)COc1ccc(Br)cc1 (stereo unspecified),nt,i,-1.4,2.4,-0.2,-7.3,nt,nt
COc1ccc(C2=Nn3c(nnc3C(F)(F)F)SC2)cc1,-1.3,i,2.4,-0.6,-3.8,3.9,nt,nt
O=C(Cc1ccccc1)Nn1c(O)c(/C=C2\C=Nc3ccccc32)sc1=S,139.4*,i,8.7,53.2*,-8.4,-9.3,94.2*,104.7*
CCOC(=O)C1=C(C)N=c2s/c(=C\c3cccc(OCC(=O)O)c3)c(=O)n2C1c1ccccc1 (stereo unspecified),nt,i,2.8,-0.4,0.2,6.7,nt,nt
Cn1nnnc1SCc1ccc(CSc2nnnn2C)cc1,54.8*,i,-4.3,1.2,13.9,13.9,3.4,5.0
CCOC(=O)C1C(C(=O)OCC)C(C)(C)C1N(C)C (stereo unspecified),nt,i,4.1,-3.1,-9.7,-0.5,nt,nt
CC(C)N1CCC2(CC1)C(C#N)=C(N)NC(S)=C2C#N,67.8*,nt,nt,nt,nt,nt,37.7*,47.0*
CNC(=S)c1cc(C(C)(C)C)c(O)c(C(C)(C)C)c1,2.7,i,3.3,-1.3,2.0,-6.2,nt,nt
COc1cc(OC)c(OC)cc1CNC(=O)c1cc(S(=O)(=O)N(C)c2ccccc2OC)ccc1C,nt,i,1.8,-3.2,-7.9,-6.0,nt,nt
O=C(NC12CC3CC(CC(C3)C1)C2)c1cc(F)c(F)c(F)c1F,44.3*,i,-0.3,0.4,-1.4,-1.4,-4.1,-2.8
C=CCn1c(SCc2nc3sc(C(=O)O)c(C)c3c(=O)[nH]2)nnc1-c1ccc(F)cc1,-0.9,i,3.4,1.5,-9.7,-9.7,nt,nt
Nc1c(C(=O)c2ccccc2)sc2nsc(SCCN3CCOCC3)c12,57.7*,nt,13.1,33.5,nt,nt,63.0*,72.2*
CCOC(=O)C1CCCN(C2=NC(=O)/C(=C/c3ccc(OC)cc3)S2)C1 (stereo unspecified),2.6,i,-4.4,1.8,-6.2,-4.5,nt,nt
CCN(CC)CC(=O)Nc1nc(-c2ccc(Cl)cc2)cs1,40.9*,i,1.0,2.8,-0.1,2.6,-0.2,3.5
CCC(C)N(C(=O)COC(=O)COc1c(C)cc(C)cc1C)C1CCS(=O)(=O)C1 (stereo unspecified),-2.4,i,0.8,2.7,-0.8,-4.7,nt,nt
N#Cc1ccc(CN2CCN(C(=O)C3CC(=O)N(c4ccccc4F)C3)CC2)cc1 (stereo unspecified),nt,i,-0.1,-0.1,-14.3,-13.0,nt,nt
O=C1NC(=S)SC1=Cc1cccs1,nt,i,-0.1,8.5,-0.4,4.5,nt,nt
CN=c1scc(-c2ccccc2F)n1/N=C/c1ccc[nH]1,50.4*,i,9.0,15.4,-9.9,-7.0,27.4*,36.3*
C=CCn1c(C(CC(C)C)CC(C)O)n[nH]c1=S (stereo unspecified),42.5*,i,1.2,-0.9,6.6,2.5,1.7,4.2
CC(C)(C)C1CCc2c(sc(N)c2C(N)=O)C1 (stereo unspecified),24.5*,i,11.1,4.0,-9.5,-10.6,2.0,6.8
O=C(N=C1SC2CS(=O)(=O)CC2N1c1ccccc1F)C1CCCCC1 (stereo unspecified),0.7,i,-1.3,0.5,9.2,-3.8,nt,nt
COc1ccc(/C=C2\Oc3cc(OCC(=O)N4CCC(C(=O)O)CC4)ccc3C2=O)c(OC)c1,65.1*,nt,23.2,37.5,-4.4,-0.3,90.2*,98.4*
Cc1ccc(/C=C2/NC(=O)N(Cc3ccccc3)C2=O)s1,88.1*,nt,22.1,55.0*,-6.3,6.6,90.7*,95.0*
O=S(=O)(Nc1cc(Cl)ccc1N1CCCCC1)c1cccs1,48.3*,i,7.6,12.6,-2.4,3.6,27.7*,35.1*
SMILES,TPT1 inhibitor,Rpn11 inh,CSN deneddyl inh,HNF4A DNA FP,PKA-R1A activ,PKA-R2B act,caTPT1 confirm,RNase T1 inh
Cc1nc(-c2ccc(F)cc2)c(CC(=O)N(C)CC(=O)Nc2ccccc2Br)s1,4.7,i,3.2,1.7,-10.9,-7.4,nt,nt
O=C(O)c1cccc(S(=O)(=O)N2CCCC(c3nc4c(nnn4Cc4ccc(F)cc4)c(=O)[nH]3)C2)c1 (stereo unspecified),-3.4,i,0.6,1.3,-5.4,-0.8,nt,nt
CN1C/C(=C/c2ccncc2)C(=O)/C(=C/c2ccncc2)C1,-1.9,i,3.8,-0.3,-10.9,-5.8,nt,nt
O=C(O)c1ccc(N/N=C/c2cc3cc4c(cc3nc2Cl)OCCO4)cc1,26.8*,i,4.5,4.5,-11.4,-9.3,37.7*,47.9*
O=C1OC(c2ccccc2)=CC1=Cc1ccccc1O,nt,i,-0.2,-0.7,2.7,0.6,nt,nt
O=C(O)c1ccc(/C=C/c2ccc3cccc(O)c3n2)cc1,nt,i,19.9,-6.1,-6.0,3.3,nt,nt
COc1ccc(CCC(C)N2CCC(CO)(Cc3ccccc3)CC2)cc1 (stereo unspecified),-1.8,i,1.9,0.2,6.2,0.6,nt,nt
COc1ccc(NC2=Nc3cccc4cccc2c34)cc1OC,33.1*,i,8.7,10.4,4.6,1.2,31.2*,39.5*
Nc1c(C(=O)OCC2CCCO2)c2nc3ccccc3nc2n1-c1ccc2c(c1)OCCO2 (stereo unspecified),18.3,nt,nt,nt,nt,nt,nt,nt
CCOC(=O)C(CCSC)Nc1nc(Cl)nc(Nc2ccc(Cl)cc2)n1 (stereo unspecified),-6.0,i,-0.8,1.8,-8.0,-4.8,nt,nt
Cc1cc(/C=C2/C(=O)N(C)C(=S)N2C)c(C)n1C1CC1,29.6*,i,5.7,12.3,2.2,4.7,45.8*,54.5*
COc1cc(NC(=O)C2=C(N3CCOCC3)/C(=C\c3ccc(N(C)C)cc3)CCC2)cc(OC)c1OC,32.1*,i,-1.6,5.7,-6.4,-15.0,20.7,25.7*
Cc1cc(NC(=O)CSc2ncnc3sccc23)no1,0.4,i,-2.2,-3.3,-1.4,4.8,nt,nt
COC(=O)Cn1c(=O)c2c(n(Cc3ccccc3)c1=O)N/C(=C/c1ccc(Br)cc1)C2=O,43.2*,nt,12.9,13.7,-5.8,2.7,32.3*,47.0*
COc1ccc(/C=C/C(=O)OCCNC(=O)c2ccncc2)cc1OC,0.6,i,4.4,1.4,-0.2,9.2,nt,nt
O=Cc1coc2c(ccc3ccccc32)c1=O,4.2,nt,nt,nt,nt,nt,nt,nt
